We go through 22 compounds from ChEMBL document CHEMBL1629474, “Massive screening yields novel and selective Trypanosoma cruzi triosephosphate isomerase dimer-interface-irreversible inhibitors with anti-trypanosomal activity” (Eur J Med Chem, 2010).

The nature of experiment [1]: Selectivity for Trypanosoma cruzi triosephosphate isomerase over human triosephosphate isomerase.
Experiment [2] relates to Trypanosoma cruzi. Nature of the experiment: Antiparasitic activity against Trypanosoma cruzi T2 epimastigotes assessed as growth inhibition at 25 uM after 5 days. The class given is functional. In a few lines: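 Late-log epimastigotes were grown axenically at 28 °C in BHI-tryptose with 5% fetal calf serum and seeded at 2×10^6/mL in medium containing compound (DMSO stock; final DMSO ≤1%, 1% DMSO control). Growth was read as A590 at day 0 and day 5. Inhibition = {1 − [(Ap − A0p)/(Ac − A0c)]} × 100. Means of two experiments.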

Experiment [3] addresses Triosephosphate isomerase, glycosomal (Trypanosoma cruzi) (UniProt P52270). As to the kind of experiment: Inhibition of Trypanosoma cruzi triosephosphate isomerase at 400 uM after 2 hrs. In a few lines:
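Recombinant E. coli-expressed enzyme, dialyzed into 100 mM triethanolamine/10 mM EDTA pH 7.4, was incubated with compound (DMSO stock) in 100 mM triethanolamine, 10 mM EDTA, pH 7.4, 10% DMSO at 36 °C for 2 h. An aliquot was then assayed for activity (glyceraldehyde 3-phosphate to dihydroxyacetone phosphate, α-glycerol phosphate dehydrogenase-coupled) with 5 ng enzyme. Irreversible inhibition was scored as loss of activity; means of two experiments.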

Active and inactive are the calls of the source. The rule behind the calls is not given here.

Sequence of Triosephosphate isomerase, glycosomal (Trypanosoma cruzi) (P52270 whole entry): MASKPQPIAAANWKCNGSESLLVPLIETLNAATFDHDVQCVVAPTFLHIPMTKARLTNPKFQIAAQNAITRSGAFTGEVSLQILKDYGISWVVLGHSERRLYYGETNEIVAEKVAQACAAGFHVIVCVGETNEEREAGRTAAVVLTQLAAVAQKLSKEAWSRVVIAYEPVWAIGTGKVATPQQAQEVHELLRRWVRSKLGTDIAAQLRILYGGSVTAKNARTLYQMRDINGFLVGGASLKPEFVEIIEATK

As usually defined, the inhibition is the share of the control response that was lost under treatment. High values mean strong suppression, low ones little suppression. On to `CCCCCCCNC(=O)N/N=C/c1ccc([N+](=O)[O-])o1`, for which the Ratio in experiment [1] was greater than 4. For the same compound, in experiment [2], the outcome was Active. The inhibition in experiment [3] came to 60%.
In the case of `CC(=O)CN1C(=O)c2ccccc2C1=O`, the Ratio in experiment [1] was greater than 4. Further, the result in experiment [2] was Active. In experiment [3], this compound returned an inhibition of 30%.
In the case of `O=C(O)c1ccc(/C=C\c2ccc3no[n+]([O-])c3c2)cc1`, in experiment [1], the Ratio was greater than 4. The result in experiment [2] was Active. Also, the inhibition in experiment [3] stood at 6%.
The corresponding values for `CN(C/C=C/c1ccccc1)Cc1ccc2no[n+]([O-])c2c1` are greater than 4, “Active” and 7%.
For `CCCCNC(=O)/C=C/c1ccc([N+](=O)[O-])o1`, in that order: greater than 4, “Active” and 25%.
On to `COC(=O)/C=C/c1ccc2no[n+]([O-])c2c1`, for which the Ratio in experiment [1] is greater than 4. Also, the outcome in experiment [2] was Active. In experiment [3], this compound displayed an inhibition of 8%.
Consider `O=Cc1c(-c2ccccc2)no[n+]1[O-]`, for which, in experiment [1], the Ratio is greater than 4. For the same compound, the result in experiment [2] was Active. The inhibition in experiment [3] was 53%.
The corresponding values for `N#Cc1c(N)[n+]([O-])c2ccc(CN3CCN(C/C=C/c4ccccc4)CC3)cc2[n+]1[O-]` are greater than 4, “Active” and 18%.
The corresponding values for `O=S(=O)(/C=C\c1ccc2no[n+]([O-])c2c1)c1ccccc1` are greater than 4, “Active” and 51%.
For `CCNC(=S)N/N=C/c1ccc([N+](=O)[O-])o1`, in experiment [1], the Ratio is greater than 4. In addition, in experiment [2], the result was Active. Further, in experiment [3], the inhibition came out at 3%.
The corresponding values for `Cc1n(O)c2ccc(Br)cc2[n+]1[O-]` are greater than 4, “Active” and 4%.
The corresponding values for `N#Cc1c2ccccc2[n+]([O-])n1-c1ccc2ccccc2c1` are greater than 4, “Active” and 19%.
For `[O-][n+]1onc2ccc(/C=C\c3ccccc3)cc21`, in that order: greater than 4, “Active” and 0%.
Regarding `CNC(=S)N/N=C/c1ccc([N+](=O)[O-])o1`, in experiment [1], the Ratio is greater than 4. Also, the result in experiment [2] was Active. The same compound returned an inhibition in experiment [3] of 22%.
For `COCCNC(=O)N/N=C/c1ccc([N+](=O)[O-])o1`, in that order: greater than 4, “Active” and 5%.
The corresponding values for `[O-][n+]1onc(-c2ccccc2)c1CN1CCN(c2ccccc2)CC1` are greater than 4, “Active” and 27%.
For `CCCCNC(=O)N/N=C/c1c(-c2ccccc2)no[n+]1[O-]`, in that order: greater than 4, “Active” and 27%.
As for `COc1nn(CCOCCN2CCN(C/C=C/c3ccccc3)CC2)c2ccc([N+](=O)[O-])cc12`, the Ratio in experiment [1] was greater than 4. In addition, in experiment [2], the outcome was Active. The compound further showed an inhibition in experiment [3] of 0%.
The corresponding values for `[O-][n+]1onc2ccc(/C=C\c3ccc(Cl)cc3)cc21` are greater than 4, “Active” and 5%.
For the compound `C=CCNC(=S)N/N=C/c1ccc([N+](=O)[O-])o1`, in experiment [1], the Ratio is greater than 4. Besides, the result in experiment [2] was Active. For the same compound, the inhibition in experiment [3] was determined as 6%.
`COc1ccc(C=O)cc1-c1cc(C=O)ccc1O`: the Ratio in experiment [1] is greater than 4. For the same compound, in experiment [2], the result was Active. This compound also yielded an inhibition in experiment [3] of 32%.
The corresponding values for `O=[N+]([O-])c1ccccc1/C=N/N1CCOCC1` are greater than 4, “Active” and 28%.
